This passage reports Ka, IC50 and Ki results from ChEMBL document CHEMBL1132386, “Mixture-based synthetic combinatorial libraries” (J Med Chem, 1999).

Assay [1] concerns the target T1, Adenosine deaminase (Homo sapiens) (UniProt P00813).
T1 sequence (whole entry): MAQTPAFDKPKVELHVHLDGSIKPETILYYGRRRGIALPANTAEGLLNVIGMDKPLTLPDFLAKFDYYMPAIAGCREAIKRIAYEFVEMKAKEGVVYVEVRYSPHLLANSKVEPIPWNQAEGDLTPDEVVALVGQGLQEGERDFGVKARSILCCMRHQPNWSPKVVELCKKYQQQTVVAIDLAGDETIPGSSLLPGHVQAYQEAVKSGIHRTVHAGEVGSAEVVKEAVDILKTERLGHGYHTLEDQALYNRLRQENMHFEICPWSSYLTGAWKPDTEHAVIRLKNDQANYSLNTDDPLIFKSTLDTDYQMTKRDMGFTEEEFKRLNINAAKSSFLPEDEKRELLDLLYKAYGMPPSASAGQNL

Assay [2] deals with Kappa-type opioid receptor (Cavia porcellus) (UniProt P41144). Kind of assay: Inhibitory activity for kappa opioid receptor.
The next assay concerns the target Acetylcholinesterase (Homo sapiens, UniProt P22303). Kind of assay: Enzyme inhibitory activity towards Acetylcholinesterase.
The target in assay [3] is Kappa-type opioid receptor (Cavia porcellus, UniProt P41144). Kind of assay: Inhibition of Opioid receptor kappa 1 binding. The gist of the method:
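Kappa opioid radioreceptor binding in guinea pig brain homogenate with 3 nM [3H]U69,593 as radioligand, incubated 2.5 h at 25°C. Library mixtures were screened at 4 μg/mL. Data were normalized to percent inhibition using background and total binding.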

Assay [4] is described as follows: Enzyme inhibitory activity towards Matrix metalloproteases.
Assay [5] addresses Sigma non-opioid intracellular receptor 1 (Homo sapiens, UniProt Q99720). Kind of assay: Inhibitory activity towards Sigma opioid receptor type 1.
A further assay deals with Mu-type opioid receptor (Homo sapiens, UniProt P35372). The assay can be described thus: Antagonistic activity towards Opioid receptor mu 1. The format is functional.
For assay [6], the target named is GABA-A receptor; anion channel. The assay can be described thus: Inhibition of binding to GABA-A Benzodiazepine receptor. The format is protein-complex assay.

Chain of Kappa-type opioid receptor (Cavia porcellus) (P41144 whole entry, looked up): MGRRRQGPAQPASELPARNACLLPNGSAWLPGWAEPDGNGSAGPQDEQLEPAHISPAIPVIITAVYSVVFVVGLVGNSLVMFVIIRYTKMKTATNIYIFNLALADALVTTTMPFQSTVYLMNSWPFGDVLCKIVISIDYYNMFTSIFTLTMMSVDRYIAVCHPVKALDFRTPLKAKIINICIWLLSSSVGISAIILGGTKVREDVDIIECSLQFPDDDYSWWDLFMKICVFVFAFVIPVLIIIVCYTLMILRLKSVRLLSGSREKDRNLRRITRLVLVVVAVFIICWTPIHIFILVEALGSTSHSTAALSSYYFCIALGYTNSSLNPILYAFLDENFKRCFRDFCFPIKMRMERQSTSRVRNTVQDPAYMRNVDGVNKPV
Chain of Sigma non-opioid intracellular receptor 1 (Q99720 whole entry): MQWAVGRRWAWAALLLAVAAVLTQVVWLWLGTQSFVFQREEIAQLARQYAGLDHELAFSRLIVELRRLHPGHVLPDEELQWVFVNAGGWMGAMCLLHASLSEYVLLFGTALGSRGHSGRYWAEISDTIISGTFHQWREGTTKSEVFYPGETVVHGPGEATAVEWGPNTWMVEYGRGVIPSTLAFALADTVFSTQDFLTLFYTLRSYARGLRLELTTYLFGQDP
Chain of Kappa-type opioid receptor (P41144 whole entry): as the sequence (P41144 whole entry, looked up) above
Chain of Acetylcholinesterase (P22303 whole entry): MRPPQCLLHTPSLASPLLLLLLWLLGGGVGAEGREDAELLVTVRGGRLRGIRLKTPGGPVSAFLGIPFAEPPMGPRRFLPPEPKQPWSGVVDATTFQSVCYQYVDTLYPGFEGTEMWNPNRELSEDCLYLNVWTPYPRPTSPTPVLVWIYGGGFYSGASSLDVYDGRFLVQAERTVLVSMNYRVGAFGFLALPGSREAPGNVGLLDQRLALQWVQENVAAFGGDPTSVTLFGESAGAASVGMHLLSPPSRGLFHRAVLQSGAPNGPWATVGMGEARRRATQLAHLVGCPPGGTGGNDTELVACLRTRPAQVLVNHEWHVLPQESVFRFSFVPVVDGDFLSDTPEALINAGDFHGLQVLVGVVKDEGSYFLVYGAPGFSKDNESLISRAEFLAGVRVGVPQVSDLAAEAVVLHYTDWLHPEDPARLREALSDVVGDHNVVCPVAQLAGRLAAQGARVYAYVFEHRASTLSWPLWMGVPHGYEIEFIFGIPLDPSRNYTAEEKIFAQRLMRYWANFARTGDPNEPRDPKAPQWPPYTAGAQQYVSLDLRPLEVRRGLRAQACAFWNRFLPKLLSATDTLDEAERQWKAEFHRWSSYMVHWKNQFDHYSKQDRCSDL
Chain of Mu-type opioid receptor (P35372 whole entry): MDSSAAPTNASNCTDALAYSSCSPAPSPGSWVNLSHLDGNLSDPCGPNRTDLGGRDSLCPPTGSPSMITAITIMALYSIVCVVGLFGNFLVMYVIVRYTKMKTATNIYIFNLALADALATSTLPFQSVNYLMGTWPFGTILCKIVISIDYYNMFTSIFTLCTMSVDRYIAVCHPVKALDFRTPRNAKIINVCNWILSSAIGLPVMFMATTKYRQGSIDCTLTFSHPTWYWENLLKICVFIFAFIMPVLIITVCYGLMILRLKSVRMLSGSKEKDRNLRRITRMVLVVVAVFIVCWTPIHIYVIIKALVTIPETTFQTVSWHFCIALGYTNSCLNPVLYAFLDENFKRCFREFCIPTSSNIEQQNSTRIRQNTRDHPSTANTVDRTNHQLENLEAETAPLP

`Nc1ncnc2c1ncn2[C@@H]1O[C@H](CO)[C@@H](O)[C@H]1O` registered a Ka in assay [1] of 1e+08 M⁻¹. The IC50 is the concentration needed to halve the response being measured. Lower therefore signals greater potency in that assay. As for `CC(C)C[C@@H]1CN2C(=NC[C@@H]2C)N1CCC1CC2CCC1C2` (stereo partly drawn), half-maximal inhibition in assay [2] (IC50) required 2310 nM. The same measure, in the same setting: with `CC(C)C[C@@H]1CN2C(=NC[C@@H]2C)N1C(C)C12CC3CC(CC(C3)C1)C2` (stereo partly drawn) the figure was 3640 nM; with `CC(N1C2=NC[C@H](C)N2C[C@@H]1C1CCCCC1)C12CC3CC(CC(C3)C1)C2` (stereo partly drawn), 1940 nM.

On to `NC(=O)O` [CARBAMIC ACID], for which the IC50 on Acetylcholinesterase is 67000 nM. For the compound `CC(C)C[C@@H]1CN2C(=NC[C@@H]2C2CCCCC2)N1CCCC1CCCCC1`, the half-inhibitory concentration (IC50) in assay [2] was 3740 nM. Take `CC(C)C[C@@H]1CN2C(=NC[C@@H]2C2CCCCC2)N1CC1CCC(C)CC1` (stereo partly drawn): the IC50 in assay [3] was determined as 3680 nM; in assay [2], 999 nM. `O=C1CNC(=O)CN1` [DIKETOPIPERAZINE] yielded a 50% inhibitory concentration (IC50) in assay [4] of 30000 nM. Turning to `O=C1CNC(=O)N1` [HYDANTOIN], the IC50 in assay [5] was 62 nM.

The compound `c1cc2c(cn1)CCCC2` [5,6,7,8-TETRAHYDROISOQUINOLINE] displayed a half-maximal inhibitory concentration (IC50) in assay [5] of 56 nM. On to `CC(N1C2=NC[C@H](C3CCCCC3)N2C[C@@H]1C1CCCCC1)C12CC3CC(CC(C3)C1)C2` (stereo partly drawn), for which the IC50 in assay [2] worked out at 1490 nM. Still for that read-out and setting: with `CC(C)C[C@@H]1CN2C(=NC[C@@H]2C2CCCCC2)N1C(C)C12CC3CC(CC(C3)C1)C2` (stereo partly drawn) the figure was 1210 nM. Turning to `C1CCC([C@H]2CN3C(=NC[C@@H]3C3CCCCC3)N2CCC2CC3CCC2C3)CC1` (stereo partly drawn), the midpoint of inhibition in assay [2], the IC50, lay at 560 nM. As to `CC(C)C[C@@H]1CN2C(=NC[C@H]2C2CCCCC2)N1CCCC1CCCCC1`, the IC50 in assay [2] was 1770 nM. Compound `CCCCCC(C)N` (stereo not drawn) [TUAMINOHEPTANE] came in with an IC50 against Mu-type opioid receptor of 14 nM.

In turn, `CC(C)C[C@@H]1CN2C(=NC[C@@H]2C)N1CCCC1CCCCC1` showed an IC50 in assay [2] of 5440 nM. Same read-out and setting: with `CC(C)C[C@@H]1CN2C(=NC[C@H]2C2CCCCC2)N1C(C)C12CC3CC(CC(C3)C1)C2` (stereo partly drawn) the figure was 1750 nM; with `CC1CCC(CN2C3=NC[C@H](C)N3C[C@@H]2C2CCCCC2)CC1` (stereo partly drawn), 5060 nM. Take `C1CCC([C@H]2CN3C(=NC[C@H]3C3CCCCC3)N2CCC2CC3CCC2C3)CC1` (stereo partly drawn): the IC50 in assay [2] came out at 524 nM. What is called Ki is a measure of affinity in units of concentration, obtained from inhibition or displacement. Read a low Ki as tighter binding. Take `O=c1cc(-c2ccccc2)oc2ccccc12` [FLAVONE]: the Ki in assay [6] came to 17 nM. In the case of `CC(N1C2=NC[C@@H](C3CCCCC3)N2C[C@@H]1C1CCCCC1)C12CC3CC(CC(C3)C1)C2` (stereo partly drawn), in assay [2], the IC50 is greater than 10000 nM. The same measure, in the same setting: with `CC(C)C[C@@H]1CN2C(=NC[C@H]2C2CCCCC2)N1CC1CCC(C)CC1` (stereo partly drawn) the figure was 738 nM.
